System: A549
Assay: Cytotoxicity against human A549 cells after 72 hrs by MTT assay
Format: functional, cell-based
Details: A549, 72 h
How it was run: (§1)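 Cells seeded in 96-well plates and grown 24 h at 37 °C, 5% CO2, then exposed to test compound at five concentrations for 72 h. MTT (0.5 mg/mL in PBS) added, 4 h at 37 °C. Medium replaced with DMSO, shaken 3 min to dissolve formazan, optical density read at 544 nm. 5-Fluorouracil as positive control.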
For `CC(C)(O)CCc1c(O)cc(CO)cc1O`, the IC50 was over 40 µM.
In the case of `CC(C)=CCc1c(O)cc(CO)cc1O`, the IC50 is reported as 20.1 µM.
With `CC1(C)C=Cc2c(O)cc(CO)cc2O1` the IC50 was 36.3 µM.
Compound `CC1(C)C=Cc2c(cc3c(c2O)C(=O)OC3)O1` has an IC50 of over 40 µM.
In the case of `O=c1[nH]cc(F)c(=O)[nH]1` [FLUOROURACIL], the IC50 is reported as 14.2 µM.

System: HepG2
Assay: Cytotoxicity against human HepG2 cells after 72 hrs by MTT assay
Format: functional, cell-based
Details: HepG2, 72 h
How it was run: as §1
`CC(C)(O)CCc1c(O)cc(CO)cc1O` showed an IC50 of 17.8 µM.
Work on `CC(C)=CCc1c(O)cc(CO)cc1O` yielded an IC50 of 15.8 µM.
Work on `CC1(C)C=Cc2c(O)cc(CO)cc2O1` yielded an IC50 of 17.3 µM.
`CC1(C)C=Cc2c(cc3c(c2O)C(=O)OC3)O1` gave an IC50 of 37 µM.
Compound `O=c1[nH]cc(F)c(=O)[nH]1` [FLUOROURACIL] has an IC50 of 16.4 µM.

System: not listed separately
Assay: Cytotoxicity against human Bel7402 cells after 72 hrs by MTT assay
Format: functional, cell-based
Details: Bel-7402, 72 h
How it was run: as §1
With `CC(C)(O)CCc1c(O)cc(CO)cc1O` the IC50 was over 40 µM.
With `CC(C)=CCc1c(O)cc(CO)cc1O` the IC50 was 7.69 µM.
`CC1(C)C=Cc2c(O)cc(CO)cc2O1` gave an IC50 of over 40 µM.
With `CC1(C)C=Cc2c(cc3c(c2O)C(=O)OC3)O1` the IC50 was over 40 µM.
`O=c1[nH]cc(F)c(=O)[nH]1` [FLUOROURACIL] showed an IC50 of 10.1 µM.

System: not listed separately
Assay: Cytotoxicity against human HCT8 cells after 72 hrs by MTT assay
Format: functional, cell-based
Details: HCT-8, 72 h
How it was run: as §1
Compound `CC(C)(O)CCc1c(O)cc(CO)cc1O` has an IC50 of over 40 µM.
`CC(C)=CCc1c(O)cc(CO)cc1O` showed an IC50 of 11.4 µM.
With `CC1(C)C=Cc2c(O)cc(CO)cc2O1` the IC50 was over 40 µM.
`CC1(C)C=Cc2c(cc3c(c2O)C(=O)OC3)O1` gave an IC50 of 24.1 µM.
For `O=c1[nH]cc(F)c(=O)[nH]1` [FLUOROURACIL], the IC50 was 6.3 µM.

— ChEMBL document CHEMBL3608271, “New phenolic compounds from the seeds of Nigella glandulifera and their inhibitory activities against human cancer cells” (Bioorg Med Chem Lett, 2015)
